Article PMC4529372 (Biological psychiatry, 2015)

Legend:
Adenosine A3 = target: T1, Adenosine A3 (Homo sapiens, UniProt P0DMS8); assay: radioligand binding displacement; conditions: read-out: % inhibition at 10 μM
T1 sequence (P0DMS8 1-318): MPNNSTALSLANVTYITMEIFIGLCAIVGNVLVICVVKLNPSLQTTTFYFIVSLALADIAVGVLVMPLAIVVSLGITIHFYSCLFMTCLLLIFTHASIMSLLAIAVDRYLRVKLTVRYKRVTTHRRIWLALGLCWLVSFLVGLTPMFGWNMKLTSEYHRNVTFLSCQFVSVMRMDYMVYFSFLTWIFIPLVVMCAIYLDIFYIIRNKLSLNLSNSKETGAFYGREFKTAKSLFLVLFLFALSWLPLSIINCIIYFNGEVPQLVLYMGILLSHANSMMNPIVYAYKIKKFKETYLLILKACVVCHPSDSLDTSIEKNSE
Method in brief: (§1)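 Off-target screen by radioligand binding displacement, run per published methods with reference standards in each assay. […] Recombinant human targets were expressed in CHO-K1 cells (A3, dopamine transporter), Sf9 insect cells (α2A), CHO cells (DOP) and MDCK cells (norepinephrine transporter). IC50, where determined, came from non-linear least-squares regression.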

hmGluR2/hCaR* = assay: fluorescence-based functional assay, HEK […] cells; assay type: cell-based, Homo sapiens; conditions: read-out: Effect; positive allosteric modulator; with 0.02 μM DCG-IV as agonist
[1] = target: Norepinephrine transporter (Homo sapiens, UniProt P23975); assay: radioligand binding displacement
Norepinephrine transporter, sequence (P23975 whole entry): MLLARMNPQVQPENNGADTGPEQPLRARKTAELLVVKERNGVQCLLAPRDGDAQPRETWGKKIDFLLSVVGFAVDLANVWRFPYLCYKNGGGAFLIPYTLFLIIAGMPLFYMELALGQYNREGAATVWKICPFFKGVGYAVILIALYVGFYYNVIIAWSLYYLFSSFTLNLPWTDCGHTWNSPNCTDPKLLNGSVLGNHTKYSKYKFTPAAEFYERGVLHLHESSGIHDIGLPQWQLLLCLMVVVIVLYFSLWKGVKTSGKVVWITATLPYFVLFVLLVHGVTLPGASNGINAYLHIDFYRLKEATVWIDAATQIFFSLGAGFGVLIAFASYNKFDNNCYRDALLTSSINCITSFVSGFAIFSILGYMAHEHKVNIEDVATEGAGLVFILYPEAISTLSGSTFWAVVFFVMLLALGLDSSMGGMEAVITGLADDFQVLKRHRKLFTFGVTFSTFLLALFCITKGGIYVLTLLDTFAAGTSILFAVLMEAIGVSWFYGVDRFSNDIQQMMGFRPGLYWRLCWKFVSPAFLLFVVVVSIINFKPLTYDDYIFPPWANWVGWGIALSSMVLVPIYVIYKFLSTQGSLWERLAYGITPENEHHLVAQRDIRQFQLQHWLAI
Method in brief: as §1

inhibition at 10 µM (Adenosine A3): 51% | EC50 (hmGluR2/hCaR*): 285 ± 20 nM | IC50 [1]: 4730 nM
Structure (SMILES): Cc1cc(-c2nc(CN3CCNCC3)no2)cc2c1C(=O)N(Cc1ccc(OC(F)(F)F)cc1)C2 [AZD8529, 7-methyl-5-(3-piperazin-1-ylmethyl-[1,2,4]oxadiazol-5-yl)-2-(4-trifluoromethoxybenzyl)-2,3-dihydroisoindol-1-one]
